This is an account of results in ChEMBL document CHEMBL3045797, “Isolation and identification of novel macrocyclic lactones from Streptomyces avermitilis NEAU1069 with acaricidal and nematocidal activity” (2010).

Assay type in all cases: functional
Assay [1] has as its system Tetranychus urticae. Put plainly: Acaricidal activity against adult Tetranychus urticae (two-spotted spider mite) in leaves of cowpea plant assessed as mortality at 30 ug/mL at 25 degC measured after 3 days (reference value: 0%). The following applies: 72 h.
For assay [2], the system named is Caenorhabditis elegans. Put plainly: Nematocidal activity against Caenorhabditis elegans assessed as immobilized rate at 50 ug/mL at 25 degC for 15 hr (reference value: 5.3 to 6.8%). The gist of the method: (§1)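 Compounds were prepared as 0.1% MeOH solutions and diluted 10-fold in water to give 100 μg/mL test solutions. Immobilized and total C. elegans were counted under a stereomicroscope. Result is % immobilized of all nematodes tested.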

The subject of assay [3] is Caenorhabditis elegans. Put plainly: Nematocidal activity against Caenorhabditis elegans assessed as immobilized rate at 100 ug/mL at 25 degC for 15 hr (reference value: 5.3 to 6.8%). A digest of the protocol:
as §1

The subject of assay [4] is Tetranychus urticae. Put plainly: Acaricidal activity against adult Tetranychus urticae (two-spotted spider mite) in leaves of cowpea plant assessed as number of unhatched eggs at 2 ug/mL at 25 degC measured after 10 days (reference value: 0%).
The test system of assay [5] is Tetranychus urticae. Put plainly: Acaricidal activity against adult Tetranychus urticae (two-spotted spider mite) in leaves of cowpea plant assessed as number of unhatched eggs at 50 ug/mL at 25 degC measured after 10 days (reference value: 0%).
For assay [6], the system named is Tetranychus urticae. Put plainly: Acaricidal activity against adult Tetranychus urticae (two-spotted spider mite) in leaves of cowpea plant assessed as mortality at 2 ug/mL at 25 degC measured after 3 days (reference value: 0%). To be noted: 72 h.
Assay [7] deals with Tetranychus urticae. Put plainly: Acaricidal activity against adult Tetranychus urticae (two-spotted spider mite) in leaves of cowpea plant assessed as number of unhatched eggs at 100 ug/mL at 25 degC measured after 10 days (reference value: 0%).
Assay [8] has as its system Tetranychus urticae. Put plainly: Acaricidal activity against adult Tetranychus urticae (two-spotted spider mite) in leaves of cowpea plant assessed as mortality at 100 ug/mL at 25 degC measured after 3 days (reference value: 0%). The following applies: 72 h.
Assay [9] relates to Tetranychus urticae. Put plainly: Acaricidal activity against adult Tetranychus urticae (two-spotted spider mite) in leaves of cowpea plant assessed as mortality at 10 ug/mL at 25 degC measured after 3 days (reference value: 0%). The following applies: 72 h.
Assay [10] relates to Tetranychus urticae. Put plainly: Acaricidal activity against adult Tetranychus urticae (two-spotted spider mite) in leaves of cowpea plant assessed as number of unhatched eggs at 10 ug/mL at 25 degC measured after 10 days (reference value: 0%).
Assay [11] deals with Tetranychus urticae. Put plainly: Acaricidal activity against adult Tetranychus urticae (two-spotted spider mite) in leaves of cowpea plant assessed as mortality at 50 ug/mL at 25 degC measured after 3 days (reference value: 0%). The following applies: 72 h.
The subject of assay [12] is Caenorhabditis elegans. Put plainly: Nematocidal activity against Caenorhabditis elegans assessed as immobilized rate at 10 ug/mL at 25 degC for 15 hr (reference value: 5.3 to 6.8%). A digest of the protocol:
as §1

Assay [13] deals with Caenorhabditis elegans. Put plainly: Nematocidal activity against Caenorhabditis elegans assessed as immobilized rate at 30 ug/mL at 25 degC for 15 hr (reference value: 5.3 to 6.8%).
The subject of assay [14] is Tetranychus urticae. Put plainly: Acaricidal activity against adult Tetranychus urticae (two-spotted spider mite) in leaves of cowpea plant assessed as number of unhatched eggs at 30 ug/mL at 25 degC measured after 10 days (reference value: 0%).
Assay [15] concerns Caenorhabditis elegans. Put plainly: Nematocidal activity against Caenorhabditis elegans assessed as immobilized rate at 2 ug/mL at 25 degC for 15 hr (reference value: 5.3 to 6.8%).

As for `C/C1=C\C[C@@H]2C[C@@H](C[C@]3(C[C@@H](O)[C@H](C)[C@@H](C4CCCCC4)O3)O2)OC(=O)c2cc(C)c(O)cc2/C=C/C=C/[C@H](C)[C@@H]1O`, the mortality (usually the share of the test organisms that died) at 30 µg/mL in the assay with Tetranychus urticae [1] came out at 96.4%. The Activity in the assay on Caenorhabditis elegans [2] stood at 100%; in the assay on Caenorhabditis elegans [3], 100%; in the assay on Tetranychus urticae [4], 0%; in the assay on Tetranychus urticae [5], 43.7%; in the assay with Tetranychus urticae [7] it was 59.8%; with Tetranychus urticae [10], 13.9%. Further, the Activity in the assay on Caenorhabditis elegans [12] is on record as 92.7%; in the assay with Caenorhabditis elegans [13], 100%; in the assay with Tetranychus urticae [14], 23.5%; with Caenorhabditis elegans [15], 43.7%. Moreover, in the assay with Tetranychus urticae [6], the mortality at 2 µg/mL was determined as 43.9%. Besides, the mortality at 100 µg/mL with Tetranychus urticae [8] is 100%. Besides, the mortality at 10 µg/mL in the assay on Tetranychus urticae [9] was determined as 75.6%. In the assay with Tetranychus urticae [11], the mortality at 50 µg/mL amounted to 100%.

`C/C1=C\C[C@@H]2C[C@@H](C[C@]3(C=C[C@H](C)[C@@H](C4CCCCC4)O3)O2)OC(=O)c2cc(C)c(O)cc2/C=C/C=C/[C@H](C)[C@@H]1O`: the mortality at 30 µg/mL in the assay with Tetranychus urticae [1] turned out to be 92.5%. In addition, the Activity in the assay on Caenorhabditis elegans [2] was found to be 100%; in the assay with Caenorhabditis elegans [3], 100%; in the assay on Tetranychus urticae [4], 0%; with Tetranychus urticae [5] it was 37.6%; in the assay with Tetranychus urticae [7], 56.7%; in the assay with Tetranychus urticae [10] it was 12.1%. Further, the Activity in the assay on Caenorhabditis elegans [12] is on record as 49.2%; in the assay with Caenorhabditis elegans [13], 81.4%; in the assay on Tetranychus urticae [14], 19.8%; in the assay on Caenorhabditis elegans [15] it was 13.5%. Further, the mortality at 2 µg/mL in the assay on Tetranychus urticae [6] came out at 45.2%. Besides, the mortality at 100 µg/mL in the assay on Tetranychus urticae [8] was 100%. Moreover, in the assay on Tetranychus urticae [9], the mortality at 10 µg/mL was found to be 77.1%. Also, in the assay with Tetranychus urticae [11], the mortality at 50 µg/mL came out at 100%.

As for `CO[C@H]1C[C@H](O[C@H]2[C@H](C)O[C@@H](O[C@@H]3/C(C)=C/C[C@@H]4C[C@@H](C[C@]5(C=C[C@H](C)[C@@H](C6CCCCC6)O5)O4)OC(=O)[C@@H]4C=C(C)[C@@H](O)[C@H]5OC/C(=C\C=C\[C@@H]3C)[C@]54O)C[C@@H]2OC)O[C@@H](C)[C@@H]1O` [DORAMECTIN], the mortality at 30 µg/mL with Tetranychus urticae [1] was 86.5%. Besides, the Activity is on record as 100% with Caenorhabditis elegans [2]; 100% in the assay on Caenorhabditis elegans [3]; 0% in the assay with Tetranychus urticae [4]; 21.5% in the assay on Tetranychus urticae [5]; 47.4% in the assay with Tetranychus urticae [7]; 0% with Tetranychus urticae [10]. Also, the Activity in the assay with Caenorhabditis elegans [12] is recorded as 86.5%; with Caenorhabditis elegans [13], 100%; with Tetranychus urticae [14], 8.9%; with Caenorhabditis elegans [15] it was 45.3%. Also, the mortality at 2 µg/mL in the assay on Tetranychus urticae [6] was found to be 26.8%. In the assay with Tetranychus urticae [8], the mortality at 100 µg/mL came out at 100%. Besides, in the assay on Tetranychus urticae [9], the mortality at 10 µg/mL amounted to 62.9%. Besides, the mortality at 50 µg/mL with Tetranychus urticae [11] turned out to be 100%.
